# Assay outcomes from PubChem BioAssay.
# Compounds with a hit are over-represented: about 1.8% of the library has one in this group of screens.
# mABHD4 FP – inhibits mouse alpha/beta hydrolase domain 4; Q8VD66; purified mABHD4, FP-Rh probe fluorescence polarization; inhibition, % at 8.92 µM; 370,000 compounds, 0.54% hits;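 active = inhibition exceeding the mean over every tested compound plus 3 SD, cut at about 30% in these data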;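 also: 0% = plate median of compound wells and 100% = S159A mutant with DMSO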
#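 assay system = mABHD4 protein | compound dosing = single nominal dose of 8.92 µM, 0.89% DMSO final | read-out basis = percent inhibition of probe binding, normalized to plate controls | schedule = Enzyme–compound pre-incubation 45 min, then probe 60 min, both 25 °C | detection = fluorescence polarization, excitation 525 nm, emission 598 nm, BODIPY TMR filters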
# DDE Tn6 FP inh – DD(E)-Tn6 binding inhibition, primary FP screen; P02675; Fibrin DD(E) TRITC-Tn6 fluorescence polarization displacement; inhibition, % at 8.3 µM; 370,000 compounds, 0.21% hits; AID 720509;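 active = inhibition above a per-campaign cutoff: mean of compounds within control limits plus 3 SD, cut at about 15% in these data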;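 also: 0% = median of all compound wells on the plate and 100% = blocking peptide control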
# Target sequence (P02675 whole entry, looked up): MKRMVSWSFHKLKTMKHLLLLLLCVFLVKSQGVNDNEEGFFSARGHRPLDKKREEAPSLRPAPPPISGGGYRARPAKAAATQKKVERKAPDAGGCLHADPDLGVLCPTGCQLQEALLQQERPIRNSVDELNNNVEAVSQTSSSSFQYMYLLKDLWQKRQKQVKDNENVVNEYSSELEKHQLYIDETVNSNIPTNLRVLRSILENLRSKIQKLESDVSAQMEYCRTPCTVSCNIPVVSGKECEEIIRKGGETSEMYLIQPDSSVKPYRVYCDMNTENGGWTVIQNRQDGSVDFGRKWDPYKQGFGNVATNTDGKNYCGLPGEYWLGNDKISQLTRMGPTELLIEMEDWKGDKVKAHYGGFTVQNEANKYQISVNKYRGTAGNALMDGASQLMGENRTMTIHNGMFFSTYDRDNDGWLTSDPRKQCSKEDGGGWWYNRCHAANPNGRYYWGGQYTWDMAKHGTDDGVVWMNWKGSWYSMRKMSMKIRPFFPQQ
# SIAE inh – blocks human sialic acid acetylesterase; Q9HAT2; SIAE FP-Rh probe binding, fluorescence polarization; inhibition, % at 9.66 µM; 370,000 compounds, 0.69% hits; AID 1053197;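 active = inhibition above a cutoff: mean of compounds within the control limits plus 3 SD of those, cut at about 17% in these data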;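 also: 0% = plate median of compound wells and 100% = probe without SIAE protein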
# Tn7 DDE FP – disrupts Tn7 cyclic peptide binding to fibrin D-Dimer-E complex; P02675; FP displacement of FITC-Tn7 peptide from fibrin DD(E); 0% = median of compound wells per plate; inhibition, % at 8.3 µM; 370,000 compounds, 0.13% hits; AID 720508;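 active = inhibition above the mean of compounds falling within the control limits plus 3 SD of them, cut at about 14% in these data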;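 also: 0% = plate median of compound wells and 100% = 10 µM Aha-Tn7 peptide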
#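 Assay system: human fibrin DD(E). Input: DD(E) 2 µM final. Medium: Tris buffer with calcium and detergent, pH 7.8. Compound dosing: single point at 8.3 µM. Timing: 10 min plus 3 h, room temperature. Technique: fluorescence polarization of the labelled Tn7 tracer. Read-out: percent inhibition. Replicates: singlicate testing.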
# TCR CD3 inh – inhibitors of human TCR-CD3 interaction. TAMRA-labeled TCR probe fluorescence, biochemical. inhibition, % at 9.4 µM. 360,000 compounds, 0.37% hits. AID 651800;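 also: recombinant mutant TCR 2C K166C tagged with TAMRA read by polarization; 0% = receptor in buffer alone and 100% = receptor with positive control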
# HTRA1 inh – inhibitors of human serine peptidase HTRA1. Q92743. recombinant HTRA1, FP-rhodamine activity-based probe, fluorescence polarization. inhibition, % at 5.96 µM. 340,000 compounds, 0.5% hits. AID 504803; in the data active = inhibition above about 36%;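 also: 0% = enzyme with DMSO and 100% = wells lacking enzyme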
# BSA probe FL – BSA probe counter-screen for TCR-CD3 inhibitors. shares compounds with TCR CD3 inh. TAMRA-labeled BSA probe fluorescence counterscreen. inhibition, % at 9.4 µM. 1,200 compounds, 10% hits. AID 652035; in the data active = inhibition above about 23%;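 also: 0% = buffer low control and 100% = reference high control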
# TCR-CD3 inh conf – TCR-CD3 interaction inhibition, confirmation. shares compounds with TCR CD3 inh. TAMRA-labeled TCR probe fluorescence binding assay. inhibition, % at 9.4 µM. 1,200 compounds, 48% hits
# DDE Tn7 confirm – DD(E)-Tn7 binding inhibition, FP confirmation; shares compounds with Tn7 DDE FP; FP displacement of TRITC-Tn7 peptide from DD(E); 0% set at plate's compound-well median; inhibition, % at 8.3 µM; 460 compounds, 5% hits;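 active = inhibition above the campaign cutoff, the mean of compounds within control limits plus 3 SD, cut at about 14% in these data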;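 also: 100% = median FP of high control wells holding Aha-Tn7 inhibitor peptide; displacers lower polarization since freed probe rises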
# DDE Tn7 FP ctr – counter-screen for inhibitors of Tn7 peptide binding to fibrin DD(E); inhibition, % at 8.3 µM; TRITC-Tn7 probe displacement, fluorescence polarization; shares compounds with Tn7 DDE FP; 460 compounds, 3% hits; AID 720633;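 active = inhibition above the cutoff, the mean of compounds lying between the control bounds plus 3 SD of those compounds, cut at about 17% in these data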;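 also: 0% = median of compound sample wells and 100% = excess unlabeled Aha-Tn7 peptide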
# Tn6 DDE ctr – counter-screen for inhibitors of Tn6 peptide binding to fibrin DD(E); shares compounds with DDE Tn6 FP inh; inhibition, % at 8.3 µM; 680 compounds, 2% hits; TRITC-Tn6 fluorescence polarization displacement; 0% = median of compound wells, not DMSO;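 active = inhibition above the mean of test compounds lying between the control limits plus 3 SD of those, cut at about 14% in these data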;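 also: 0% = median of compound wells and 100% = wells with Aha-Tn7 blocking peptide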
# DDE Tn6 confirm – DD(E)-Tn6 binding inhibition, FP confirmation. inhibition, % at 8.3 µM. shares compounds with DDE Tn6 FP inh. FP displacement of TRITC-Tn6 peptide from DD(E); 0% = per-plate median of test wells. 680 compounds, 10% hits;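 active = inhibition above the mean of compounds lying within the control limits plus 3 SD, cut at about 16% in these data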;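 also: 100% = high control wells holding a competing inhibitor peptide at 10 µM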
# * = called active by the depositor; x = no result shown. Rule as the data show it, unless noted: active = inhibition above about 19%; inactive = the rest.
SMILES,mABHD4 FP,DDE Tn6 FP inh,SIAE inh,Tn7 DDE FP,TCR CD3 inh,HTRA1 inh,others
CCOC(=O)C(O)(c1ccc(NC(=O)c2ccc(Cl)c(Cl)c2)cc1)C(F)(F)F (centres undefined),-30,0,-30,1,0,-49,
O=C1C(Br)C2CCC1C2C(=O)O (centres undefined),5,-2,-5,0,7,3,
COC(=O)C1=C(c2ccc(OCc3ccccc3)cc2)C[C@@H]2CC[C@H]1N2C(=O)NCc1ccccc1,21,0,-5,1,7,-23,
CN(C)c1ccc(/C=C/C=C2/C(=O)NC(=O)N(c3ccccc3)C2=O)cc1,-178,23*,-209,2,-128,-17,Tn6 DDE ctr=10;DDE Tn6 confirm=40*
COc1cc2c(cc1O)CC1c3c(cc(O)c(OC)c3-2)CCN1C (centres undefined),24,-8,11,-4,22*,8,BSA probe FL=-1;TCR-CD3 inh conf=7
CC(=O)Nc1ccc(C=C2C(=O)NC(=O)NC2=O)cc1,9,7,-1,6,51*,-1,BSA probe FL=-3;TCR-CD3 inh conf=-4
COc1ncccc1C(=O)NCC(CC(=O)O)c1ccccc1 (centres undefined),4,3,4,-2,3,-2,
Cc1cccc(-n2c(O)c(C=NCCN3CCNCC3)c(=O)[nH]c2=S)c1,3,16*,-8,-2,-6,3,Tn6 DDE ctr=-2;DDE Tn6 confirm=-4
CC(C)(C)NC(=O)C1CN=C(c2ccccc2)c2cc(Cl)ccc2N1C(=O)C1CCC1 (centres undefined),7,1,5,2,x,x,
COC(=O)C1=C[C@H]([C@@H](C)[C@H](OC)c2ccccc2Br)[C@@H]2[C@H]1c1ccccc1N2C,2,-1,8,-14,x,x,
COC(=O)C(O)(c1ccc(N=Cc2ccccc2O)c(C)c1)C(F)(F)F (centres undefined),-1,4,1,16*,3,4,DDE Tn7 confirm=-1;DDE Tn7 FP ctr=-3
Oc1ccc(C[C@H]2NCCc3cc(O)c(O)cc32)cc1O,15,0,16,4,113*,28,BSA probe FL=-5;TCR-CD3 inh conf=19*
CC(C)C(C(=O)NC(C)(C)C)N1C(=O)CN=C(c2ccccc2)c2ccccc21 (centres undefined),-2,-1,9,-2,x,x,
O=C(N/N=C/c1c(O)n(-c2ccccc2)c(=S)[nH]c1=O)c1ccccc1,3,0,-11,3,27*,x,BSA probe FL=-11;TCR-CD3 inh conf=7
COc1cc2c(c3oc4cccc(O)c4c(=O)c13)[C@@H]1C=CO[C@@H]1O2,4,-2,-10,-3,x,x,
CCCCn1c(O)c(C(CC)=Nc2ccc(C(=O)O)cc2)c(=O)[nH]c1=O,11,3,-3,15*,-4,-3,DDE Tn7 confirm=4;DDE Tn7 FP ctr=2
C/C(=N\NC(=O)c1ccncc1)c1c(O)n(Cc2ccccc2)c(=O)[nH]c1=O,8,0,0,-8,19*,5,BSA probe FL=-7;TCR-CD3 inh conf=11
OCC#CC[N+]1(CC#Cc2ccccc2)CCOCC1,-1,7,2,-4,4,2,
CCC(CO)NC(=O)C1C=C2c3cccc4[nH]cc(c34)CC2N(C)C1 (centres undefined),19,-5,7,3,7,16,
O=C(CN1C(=O)[C@@H](Cc2ccc(O)cc2)N=C(c2ccccc2)c2ccccc21)NC1CCCCC1,-12,-2,0,8,x,x,
C[C@H](NC(=O)OCc1ccccc1)C(=O)NC(Cc1ccccc1)P(=O)(Oc1ccccc1)Oc1ccccc1 (some centres undefined),-11,0,5,5,x,x,
CC(=O)c1ccc2c(c1)C1C(Cl)C(Sc3ccccc3[N+](=O)[O-])CC1C(c1ccccc1)N2 (centres undefined),24,-1,18*,-8,6,17,
Cc1ccc2cc(C=C(C#N)C#N)c(Cl)nc2c1,7,2,8,15*,-2,-12,DDE Tn7 confirm=10;DDE Tn7 FP ctr=5
C/C(=N\NC(=O)c1ccccc1O)c1c(O)n(Cc2ccccc2)c(=O)[nH]c1=O,25,2,4,4,34*,23,BSA probe FL=-15;TCR-CD3 inh conf=37*
COC(=O)C1C(c2ccc(C)cc2)CC2CCC1N2C (centres undefined),3,0,-1,-1,-4,x,
SMILES,mABHD4 FP,DDE Tn6 FP inh,SIAE inh,Tn7 DDE FP,TCR CD3 inh,HTRA1 inh,others
CC[C@@H](CO)NC(=O)[C@@H]1C=C2c3cccc4[nH]cc(c34)C[C@H]2N(C)C1,17,1,16,16*,12,14,DDE Tn7 confirm=-1;DDE Tn7 FP ctr=-1
NC(=O)c1ccc(N=Cc2c(O)n(Cc3ccco3)c(=O)[nH]c2=O)cc1,-4,7,-2,-6,21*,-3,BSA probe FL=13;TCR-CD3 inh conf=26*
O=S(=O)(c1ccccc1)N1CCN2CCCC2C1 (centres undefined),8,1,-8,4,4,-1,
O=C(NC(CCC(O)CO)P(=O)(Oc1ccccc1)Oc1ccccc1)OCc1ccccc1 (centres undefined),3,4,-4,-6,x,x,
COc1cccc(C(=O)N2CCC3(CC2)OCCO3)c1,-3,12,4,-4,6,-1,
O=C(N/N=C/c1c(O)n(Cc2ccccc2)c(=O)[nH]c1=O)c1ccncc1,24,-1,4,-3,26*,x,BSA probe FL=-11;TCR-CD3 inh conf=9
ClCCNc1nc2ccc(Cl)cc2[nH]1,6,3,-4,14*,-9,6,DDE Tn7 confirm=-6;DDE Tn7 FP ctr=-8
CN1CCC2(O)OCCCC2C1 (centres undefined),2,1,10,3,0,2,
CCOC(=O)C(O)(c1ccc(NC(=O)NC2CCCCC2)cc1)C(F)(F)F (centres undefined),-9,17*,2,5,4,-14,Tn6 DDE ctr=4;DDE Tn6 confirm=-8
